Compound activity from PubChem BioAssay.
In the library only some 3% were active in any assay of this set; here they are far more common.
UBC13 inh: UBC13 polyubiquitin chain formation inhibitors, primary screen, biochemical, TR-FRET, uHTS | inhibition, % at 20 µM | 0.47% of 330,000 active | AID 485273, 2010; in the data active = inhibition above about 45%, passing the limit was not always enough
SENP8 block-1: SENP8 protease inhibitors, primary screen, biochemical, luminescence; 1.2% of 330,000 active; Sentrin-specific protease 8 (Homo sapiens), Q96LD8; purified SENP8, Z-RLRGG-aminoluciferin cleavage; inhibition, % at 10 µM; in the data active = inhibition above about 50%
SENP6 block: SENP6 protease inhibitors, primary screen, biochemical, luminescence, uHTS; Sentrin-specific protease 6 (Homo sapiens), Q9GZR1; Recombinant SENP6 catalytic domain, aminoluciferin luminescence; inhibition, % at 10 µM; 1.8% of 330,000 active;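 active = inhibition above about 50% at the single tested dose, limit read from the data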;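 also: plate controls were DMSO wells with enzyme for no effect and DMSO wells lacking enzyme for full effect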
SENP7 inh: SENP7 protease inhibitors, primary screen, biochemical, luminescence, uHTS | Sentrin-specific protease 7 (Homo sapiens), Q9BQF6 | recombinant SENP7, Z-RLRGG-aminoluciferin luminescence, 40 min | inhibition, % at 5 µM | 1.5% of 330,000 active;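 active = inhibition above about 50% at the single test dose, limit read from the data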;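 also: plate controls were DMSO with enzyme for no effect and no enzyme buffer wells for full effect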
Apaf1 inhib: inhibitors of human Apaf-1 apoptosome, primary screen, biochemical, DEVD-Rh110 fluorescence, uHTS; AID 489030, 2010; Apoptotic protease-activating factor 1 (Homo sapiens), O14727; 0.71% of 330,000 active; reconstituted apoptosome caspase-3 activity; inhibition, % at 20 µM; active = inhibition of at least 40% at 20 µM;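 also: plate controls were DMSO wells for no effect and DEVD-CHO caspase inhibitor wells for full effect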
Target sequence (O14727 whole entry, looked up): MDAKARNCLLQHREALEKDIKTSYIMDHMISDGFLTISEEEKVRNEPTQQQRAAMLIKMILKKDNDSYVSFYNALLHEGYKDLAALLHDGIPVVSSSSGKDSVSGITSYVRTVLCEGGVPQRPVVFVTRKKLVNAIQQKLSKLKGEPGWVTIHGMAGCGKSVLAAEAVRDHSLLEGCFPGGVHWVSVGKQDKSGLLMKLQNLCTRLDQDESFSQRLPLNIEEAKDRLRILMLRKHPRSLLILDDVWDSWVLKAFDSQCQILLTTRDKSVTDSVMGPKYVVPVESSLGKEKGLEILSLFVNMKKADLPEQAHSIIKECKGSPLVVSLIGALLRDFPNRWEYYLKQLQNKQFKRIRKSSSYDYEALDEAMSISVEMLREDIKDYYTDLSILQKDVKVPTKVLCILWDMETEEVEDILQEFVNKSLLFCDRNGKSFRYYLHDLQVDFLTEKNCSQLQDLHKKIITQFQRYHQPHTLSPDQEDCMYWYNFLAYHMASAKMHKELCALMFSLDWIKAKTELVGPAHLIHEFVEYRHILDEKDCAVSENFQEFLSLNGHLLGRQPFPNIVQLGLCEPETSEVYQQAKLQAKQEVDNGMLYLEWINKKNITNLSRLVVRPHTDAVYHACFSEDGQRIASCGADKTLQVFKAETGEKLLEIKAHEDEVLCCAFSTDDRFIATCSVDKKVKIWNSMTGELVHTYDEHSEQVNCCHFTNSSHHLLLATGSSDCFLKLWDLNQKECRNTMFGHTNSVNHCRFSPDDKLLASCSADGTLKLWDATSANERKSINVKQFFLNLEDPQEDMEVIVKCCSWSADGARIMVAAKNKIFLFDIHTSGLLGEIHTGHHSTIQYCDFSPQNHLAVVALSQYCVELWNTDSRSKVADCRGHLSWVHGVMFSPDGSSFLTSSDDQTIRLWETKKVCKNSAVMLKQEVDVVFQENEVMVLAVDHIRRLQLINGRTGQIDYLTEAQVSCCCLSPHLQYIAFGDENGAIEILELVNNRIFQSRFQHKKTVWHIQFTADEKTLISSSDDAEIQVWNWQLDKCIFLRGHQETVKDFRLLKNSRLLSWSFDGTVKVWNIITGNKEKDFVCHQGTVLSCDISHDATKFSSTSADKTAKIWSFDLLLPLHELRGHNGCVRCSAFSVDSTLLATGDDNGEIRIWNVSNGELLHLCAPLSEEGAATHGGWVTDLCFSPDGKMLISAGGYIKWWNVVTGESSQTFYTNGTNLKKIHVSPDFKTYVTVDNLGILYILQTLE
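System: reconstituted apoptosome with Apaf-1, cytochrome c, caspase-9, procaspase-3, dATP; Signal: Rh110 fluorescence intensity; Schedule: 30 min compound preincubation, 50 min activation, room temperature; Reagent: cytochrome c trigger plus (Z-DEVD)2-Rh110 caspase-3 substrate.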
SENP8 block-2: human SENP8 protease inhibitors, primary screen, biochemical, fluorescence, Nedd8 protein substrate, uHTS; Sentrin-specific protease 8 (Homo sapiens), Q96LD8; recombinant SENP8; inhibition, % at 20 µM; 0.64% of 360,000 active; in the data active = inhibition mostly above about 40%, no sharp cut-off; inactive = mostly below about 27%
SENP8 conf: SENP8 protease inhibitors, retest, confirmation, biochemical, luminescence, single concentration | 40% of 6,200 active | AID 488912, 2010 | Recombinant SENP8, Z-RLRGG-aminoluciferin luminescence, 60 min | shares compounds with SENP7 inh | inhibition, % at 12.5 µM;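 active = mean inhibition across replicates above about 50%, limit read from the data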
SENP6 conf: SENP6 protease inhibitors, confirmation, biochemical, luminescence, single concentration; recombinant SENP6, Z-RLRGG-aminoluciferin luminescence; 58% of 6,200 active; shares compounds with SENP7 inh; AID 488915, 2010; inhibition, % at 12.5 µM
SENP7 conf: SENP7 protease inhibitors, retest, confirmation, biochemical, luminescence, single concentration; 69% of 6,200 active; shares compounds with SENP7 inh; inhibition, % at 12.5 µM; recombinant SENP7, Z-RLRGG-aminoluciferin luminescence, 40 min
Casp3 select: caspase-3 protease inhibitors, confirmation, selectivity assay for SENP inhibitor project, biochemical, single concentration. inhibition, % at 12.5 µM. AID 488918, 2010. shares compounds with SENP7 inh. 60% of 6,200 active. purified caspase-3, Z-DEVD-aminoluciferin luminescence, 60 min;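 active = mean inhibition above about 50%, limit read from the data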;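 also: plate controls were enzyme with DMSO for no effect and wells without caspase-3 for full effect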
SENP luc ctr: luminescence interference (SENP counter-screen). shares compounds with SENP7 inh. Pre-incubated SENP8/Z-RLRGG-aminoluciferin, luciferase luminescence interference. inhibition, % at 12.5 µM. 39% of 6,200 active;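 active = mean inhibition above about 50% when retested at one dose, limit read from the data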;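 also: plate controls were DMSO wells with completed reaction for no effect and substrate without enzyme for full effect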
Starred values were filed as active, the others as inactive; nt = no result shown.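 The calls were made as follows, unless noted: active = mean inhibition above about 50% in the one-dose retest (limit read from the data); inactive = the rest.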

SMILES	UBC13 inh	SENP8 block-1	SENP6 block	SENP7 inh	Apaf1 inhib	SENP8 block-2	SENP8 conf	SENP6 conf	SENP7 conf	Casp3 select	SENP luc ctr
COC(=O)c1c(NC(=O)Cc2ccccc2)sc2c1CC(C)(C)NC2(C)C	22	-9	-3	-14	16	-11	nt	nt	nt	nt	nt
CCOc1ccc(NC(=O)Nc2ccccc2C(N)=O)cc1	6	91*	98*	100*	-2	11	95*	97*	102*	98*	32
O=C(Nc1ccc(COc2ccccc2)cc1)Nc1cccc(C(=O)O)c1	4	93*	97*	92*	5	4	48	100*	18	60*	45
O=C(CCc1ccccc1)Nc1cc2c3c(c1)CC(=O)N3CCC2	2	-3	-9	-14	3	3	nt	nt	nt	nt	nt
O=C(Nc1sc2c(c1C(=O)O)CCC2)c1ccc(F)cc1	-9	81*	87*	45	8	-84	89*	90*	95*	91*	58*
Cc1ccnc(NC(=O)COc2ccc3c(c2)CCC3)c1	3	94*	82*	94*	11	7	87*	86*	98*	91*	84*
COc1cccc(NC(=O)Nc2cccc(C(=O)O)c2)c1	-4	90*	7	93*	-6	0	95*	95*	101*	90*	94*
Cc1csc(NC(=O)c2cc(C)oc2C)n1	4	46	69*	59*	-7	2	64*	63*	89*	84*	65*
O=C1/C(=C\c2cccnc2)CCc2ccccc21	8	26	74*	12	8	18	75*	63*	24	2	84*
CCCCCn1c(SCC(=O)c2ccccc2)nc2cc(C(=O)NCC3CCCO3)ccc2c1=O (centres undefined)	nt	nt	nt	nt	nt	-4	nt	nt	nt	nt	nt
O=C1CN(C(=O)N[C@@H](Cc2ccccc2)C(=O)N[C@@H](Cc2ccccc2)C(=O)O)c2ccccc2N1	2	-3	-2	4	8	16	nt	nt	nt	nt	nt
N=C1C2=C3Sc4ccccc4N3CCCC2=NN1c1cccc(S(=O)(=O)O)c1	-1	2	-10	5	-1	-74	nt	nt	nt	nt	nt
COc1cccc(/C=N/NC(=O)c2cccs2)c1	-5	34	55*	62*	-3	1	54*	50*	84*	71*	64*
Cc1ccc(CCC(=O)Nc2nccs2)o1	4	3	4	92*	-5	13	0	-2	-8	-1	-2
O=C(NCCN1CCOCC1)c1ccc(=O)n(Cc2ccc(Cl)cc2)c1	7	-2	-9	5	1	15	nt	nt	nt	nt	nt
O=C(NCCCc1ccc(F)cc1)C1CCC(=O)N(CC2CCCCC2)C1 (centres undefined)	-7	-9	3	-4	0	4	nt	nt	nt	nt	nt
